Assay results: ChEMBL document CHEMBL1123290, “Synthesis, antimalarial activity, and quantitative structure-activity relationships of tebuquine and a series of related 5-[(7-chloro-4-quinolinyl)amino]-3-[(alkylamino)methyl] [1,1'-biphenyl]-2-ols and N omega-oxides” (1986)

Tests used:
Format in all cases: functional
[1] = test system: Plasmodium berghei; assay: Change in mean survival time for control (average 6.2 days) versus treated mice (Mus musculus) after 40 mg/kg subcutaneous dose
[2] = test system: Plasmodium berghei; assay: Change in mean survival time in control (average 6.2 days) versus treated mice (Mus musculus) after 80 mg/kg subcutaneous dose
[3] = test system: Plasmodium berghei; assay: Antimalarial activity in primary screen
[4] = test system: Mus musculus; assay: Antimalarial activity, administered as a single subcutaneous dose of 640 mg/kg, 72 hrs post infection measured as number of mice (Mus musculus) surviving at 60 days post infection
In short: (§1)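 Mice were infected with a normal drug-sensitive Plasmodium berghei strain. At 72 h postinfection each received one subcutaneous dose of compound dissolved or suspended in peanut oil, in five-mouse groups per dose. The read-out was the number of mice alive at 60 days postinfection, which were scored as cured.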

[5] = test system: Plasmodium berghei; assay: Change in mean survival time for control (average 6.2 days) versus treated mice (Mus musculus) after 320 mg/kg subcutaneous dose
[6] = test system: Plasmodium berghei; assay: Change in mean survival time for control (average 6.2 days) versus treated mice (Mus musculus) after 20 mg/kg subcutaneous dose
[7] = test system: Plasmodium berghei; assay: (§2) Change in mean survival time for control (average 6.2 days) versus treated mice (Mus musculus) 72 hrs after […] subcutaneous dose
[8] = test system: Plasmodium berghei; assay: Change in mean survival time for control (average 6.2 days) versus treated mice (Mus musculus) after 160 mg/kg subcutaneous dose
[9] = test system: Plasmodium berghei; assay: Difference in mean survival time of Plasmodium berghei infected mice (Mus musculus) after 10 mg/kg subcutaneous dose
[10] = test system: Plasmodium berghei; assay: Antimalarial activity as 60-day survivors in infected mice (Mus musculus) after single 320mg/kg subcutaneous dose 72 hr post infection; in short: as §1
[11] = test system: Plasmodium berghei; assay: Change in mean survival time of Plasmodium berghei infected mice (Mus musculus) on 1.25 mg/kg subcutaneous dose
[12] = test system: Plasmodium berghei; assay: Change in mean survival time of Plasmodium berghei infected mice (Mus musculus) after […] subcutaneous dose
[13] = test system: Mus musculus; assay: Antimalarial activity, administered as a single subcutaneous dose of 80 mg/kg, 72 hrs post infection measured as number of mice (Mus musculus) surviving at 60 days post infection; in short: as §1
[14] = test system: Plasmodium berghei; assay: Antimalarial activity as 60-day survivors in Plasmodium berghei infected mice (Mus musculus) after single 160mg/kg subcutaneous dose 72 hr post infection; in short: as §1
[15] = test system: Plasmodium berghei; assay: Change in mean survival time of Plasmodium berghei infected mice (Mus musculus) after 5 mg/kg subcutaneous dose
[16] = test system: Plasmodium berghei; assay: Antimalarial activity as 60-day survivors in infected mice (Mus musculus) after single 20 mg/kg subcutaneous dose 72hr post infection; in short: as §1
[17] = test system: Plasmodium berghei; assay: Change in mean survival time for control (average 6.2 days) versus treated mice (Mus musculus) 72 hrs after […] subcutaneous dose
[18] = test system: Plasmodium berghei; assay: Change in mean survival time for control (average 6.2 days) versus treated mice (Mus musculus) 72 hrs after 640 mg/kg subcutaneous dose
[19] = test system: Plasmodium berghei; assay: Difference in mean survival time in mice (Mus musculus) (control = 6.2 days) after single 40mg/kg subcutaneous dose 72hr post infection
[20] = test system: Plasmodium berghei; assay: as §2; remark: listed apart in the source
[21] = test system: Plasmodium berghei; assay: Change in mean survival time for control (average 6.2 days) versus treated mice (Mus musculus) 72 hrs after 5 mg/kg subcutaneous dose
[22] = test system: Plasmodium berghei; assay: Change in mean survival time for control (average 6.2 days) versus treated mice (Mus musculus) 72 hrs after 10 mg/kg subcutaneous dose
[23] = test system: Plasmodium berghei; assay: Change in mean survival time for control (average of 6.2 days) versus treated mice (Mus musculus) 72 hrs after 80 mg/kg subcutaneous dose
[24] = test system: Plasmodium berghei; assay: Change in mean survival time for control (average 6.2 days) versus treated mice (Mus musculus) 72 hrs after 20 mg/kg subcutaneous dose
[25] = test system: Plasmodium berghei; assay: Change in mean survival time for control (average 6.2 days) versus treated mice (Mus musculus) 72 hrs after 160 mg/kg subcutaneous dose
[26] = test system: Mus musculus; assay: Antimalarial activity, administered as a single subcutaneous dose of 40 mg/kg, 72 hrs post infection measured as number of mice (Mus musculus) surviving at 60 days post infection; in short: as §1
[27] = test system: Plasmodium berghei; assay: Change in mean survival time for control (average 6.2 days) versus treated mice (Mus musculus) 72 hrs after 320 mg/kg subcutaneous dose

Structure (SMILES) | Delta MST [1] [days] | Delta MST [2] [days] | ED30 [3] [mg/kg] | No. of mice cured [4] | Delta MST [5] [days] | Delta MST [6] [days] | Delta MST [7] [days] | Delta MST [8] | No. of mice cured [10] | Delta MST [11] [days] | Delta MST [12] [days] | No. of mice cured [13] | No. of mice cured [14] | other results
CCN(CC)Cc1cc(Nc2cc[n+]([O-])c3cc(Cl)ccc23)cc(-c2cc(OC)ccc2OC)c1O | 2.6 | 2 | 2450 | 1 | 7.8 | 0.6 | 27.1 | 6 days | – | – | – | – | – | –
CCN(CC)Cc1cc(Nc2cc[n+]([O-])c3cc(Cl)ccc23)cc(-c2ccc(OC)cc2)c1O | 7.3 | 9.1 | 423 | 2 | 8.2 | 3.7 | 15 | 7.3 | 1 | 0.1 | -0.1 | – | – | Delta MST [9]: 1.1 days
CCN(CC)Cc1cc(Nc2cc[n+]([O-])c3cc(Cl)ccc23)cc(-c2ccncc2)c1O | 5.7 | 8.3 | 330 | 3 | 12.6 | 3.3 | 21.9 | 10.7 days | 2 | – | – | – | – | –
[O-][n+]1ccc(Nc2cc(CN3CCCC3)c(O)c(-c3ccc(Cl)c(Cl)c3)c2)c2ccc(Cl)cc21 | 10.7 | 25.4 | – | 5 | – | 7.9 | – | 24.4 days | 5 | -0.1 | -0.1 | 2 | 3 | Delta MST [15]: 0.7 days; Delta MST [9]: 2.3 days
CCN(CC)Cc1cc(Nc2cc[n+]([O-])c3cc(Cl)ccc23)cc(-c2ccccn2)c1O | 0 | 1 | 550 | 1 | 5.1 | 0.4 | 9.1 | 3 days | 1 | – | – | – | – | –
CCN(CC)Cc1cc(Nc2cc[n+]([O-])c3cc(Cl)ccc23)cc(-c2ccc(C)cc2)c1O | 0.5 | 4.3 | – | – | 15.7 | – | 10.5 | 5.1 days | – | – | – | – | – | No. of mice cured [16]: 1.3
CCN(CC)Cc1cc(Nc2cc[n+]([O-])c3cc(Cl)ccc23)cc(-c2ccc(OC)c(OC)c2)c1O | 5.4 | 5 | 204 | 2 | 12.4 | 2.4 | 11.1 | 11.4 | 3 | – | – | – | – | –
CCN(CC)Cc1cc(Nc2cc[n+]([O-])c3cc(Cl)ccc23)cc(-c2ccccc2C(F)(F)F)c1O | 15.5 | 24.7 | 56.1 | 5 | – | 7.7 | – | 24.7 days | 5 | 0.5 | 0.1 | – | 4 | Delta MST [15]: 0.7 days; Delta MST [9]: 4.1 days
CC(C)(C)NCc1cc(Nc2ccnc3cc(Cl)ccc23)cc(-c2ccc(Cl)c(Cl)c2)c1O | – | – | – | 4 | – | – | – | – | 3 | – | – | 4 | 4 | Delta MST [17]: 0.1 days; Delta MST [18]: 16.4 days; Delta MST [19]: 27.4 days; Delta MST [20]: 0.7 days; Delta MST [21]: 6.1 days; No. of mice cured [16]: 1; Delta MST [22]: 9.7 days; Delta MST [23]: 30.4 days; Delta MST [24]: 10.5 days; Delta MST [25]: 13.4 days; No. of mice cured [26]: 2; Delta MST [27]: 14.4 days
CCN(CC)Cc1cc(Nc2cc[n+]([O-])c3cc(Cl)ccc23)cc(-c2ccccc2OC)c1O | 6.9 | 8.7 | 170 | 1 | 36.2 | 0.7 | 27.2 | 8.9 days | 1 | – | – | – | 2 | –
CCN(CC)Cc1cc(Nc2cc[n+]([O-])c3cc(Cl)ccc23)cc(-c2cccc3ccccc23)c1O | 0.4 | 3 | 14400 | 1 | 1.6 | 0 | 12.9 | 6.4 days | – | – | – | – | – | –
CCN(CC)Cc1cc(Nc2cc[n+]([O-])c3cc(Cl)ccc23)cc(-c2cccc(F)c2)c1O | 22.8 | 22.6 | 33.7 | 1 | 24.1 | 27.2 | 14.8 | 29.6 days | 3 | -0.1 | 0.5 | 2 | 3 | Delta MST [15]: 4.5 days
CN(C)Cc1cc(Nc2ccnc3cc(Cl)ccc23)cc(-c2ccc(Cl)cc2)c1O | – | – | 6.2 | 1 | – | – | – | – | 1 | – | – | 4 | 5 | Delta MST [17]: 6 days; Delta MST [18]: 18.7 days; Delta MST [19]: 18.8 days; Delta MST [20]: 1.2 days; Delta MST [21]: 14.2 days; No. of mice cured [16]: 3; Delta MST [22]: 20.4 days; Delta MST [23]: 45.4 days; Delta MST [24]: 36.8 days; No. of mice cured [26]: 4; Delta MST [27]: 14.4 days
